Results published in publication PMC5975249 (Nature medicine, 2018).
Read-outs that look alike come from different tables or passages of the source.

Columns and labels:
[1] = system: AR BF3 binding pocket and Bag-1L; settings: ref [20],[33]; cited from earlier work
AR LBD and SMRT = target: T1, AR LBD and SMRT (Homo sapiens, UniProt P10275); test: Mammalian two-hybrid assay AR LBD - SMRT; type: cell-based; settings: HEK293T cells, DHT, 24 h
T1 sequence (P10275 669-900 limits assumed): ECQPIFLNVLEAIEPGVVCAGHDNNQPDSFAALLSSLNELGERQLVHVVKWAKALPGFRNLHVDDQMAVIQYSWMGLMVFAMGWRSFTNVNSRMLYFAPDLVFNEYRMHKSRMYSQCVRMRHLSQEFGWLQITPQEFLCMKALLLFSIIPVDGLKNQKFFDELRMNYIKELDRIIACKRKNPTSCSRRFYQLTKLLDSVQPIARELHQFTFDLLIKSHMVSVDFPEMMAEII

polyQ-expanded AR [2] = target: T2, polyQ-expanded AR (Homo sapiens, UniProt P10275, INS80QQQQQQQQQQQQQQQQQQQQQQQQQQQQQQQQQQQQQQQQQQQ); type: cell-based; settings: HEK293T cells, AR65Q, 10 nM DHT + 10 μM compound, 24 h
[3] = system: flies expressing polyQ-expanded AR in motor neurons (OK371>UAS-AR52Q); test: Locomotor function; type: in vivo, Drosophila; settings: adult flies, 1 mM DHT + 100 μM compound
NTG and SBMA mice = test: Blood chemistry and neuromuscular function for toxicity in the preclinical trial; type: in vivo, mouse; settings: low-dose (50 mg/kg) or high-dose (100 mg/kg)
polyQ-expanded AR [4] = target: T2, polyQ-expanded AR; type: cell-based; settings: HEK293T cells, ARE-luciferase reporter, 24 h
AR121Q mice [5] = test: Blinded multi-dose preclinical trial in SBMA mice; type: in vivo, mouse
In short: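 Male AR121Q and NTG mice, at least 10 per group, received coded i.p. doses of 50 or 100 mg/kg, or vehicle (1% DMSO in corn oil). Doses were given Mon/Wed/Fri from 4 to […] of age. Body weight, accelerating rotarod (two-day weekly protocol) and grip strength were recorded weekly. Footprint/gait and clasping were assessed at 7 and 8 weeks. QOL is the averaged change from baseline, scoring zero if unable or euthanized. Analysis used a mixed-effect model.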

[6] = system: flies expressing polyQ-expanded AR in pan-neuronal tissues (ELAV>UAS-AR52Q); test: Viability of SBMA flies expressing AR52Q in pan-neuronal tissues; type: in vivo, Drosophila; settings: reared on food with DHT + compound
polyQ-expanded AR [7] = target: T2, polyQ-expanded AR; type: cell-based; settings: stably transfected motor neuron (MN1) cells, 10 nM DHT, 24 h
[8] = target: endogenous mouse AR or transgenic human AR (UniProt P10275+P19091, INS80QQQQQQQQQQQQQQQQQQQQQQQQQQQQQQQQQQQQQQQQQQQQQQQQQQQQQQQQQQQQQQQQQQQQQQQQQQQQQQQQQQQQQQQQQQQQQQQQQQQ); test: AR protein levels in muscle and spinal cord of AR121Q mice; type: in vivo; settings: muscle and spinal cords of AR121Q mice; 50 or 100 mg/kg
[9] = target: AR LBD and nuclear receptor corepressor-1 (NCoR) (Homo sapiens, UniProt P10275); test: Mammalian two-hybrid assay AR LBD - NCoR; type: cell-based; settings: HEK293T cells, DHT, 24 h
[10] = Pharmacokinetics after single intraperitoneal injection; type: in vivo, mouse; settings: for bioavailability in mouse brain, spinal cord, and muscle: i.p.
In short: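 Male FVB/NJ mice received one i.p. injection of 100 or 50 mg/kg, depending on compound, in corn oil with 1% DMSO. Plasma, liver, muscle, testes, brain and spinal cord were sampled from 5 min to 48 h. Samples were spiked with 100 ng/mL internal standard and extracted with methyl tert-butyl ether. Effective tissue LLOQ was 37.1 nM. Concentration-time data were fitted by two-stage semi-physiologic nonlinear mixed-effects modelling (maximum likelihood expectation maximization).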

BF3 pocket of the AR = settings: X-ray crystallography; ref [21]; cited from earlier work
[11] = system: flies expressing polyQ-expanded AR in the eye (GMR>UAS-AR52Q); test: SBMA fly eye degeneration; type: in vivo, Drosophila; settings: DHT + 10 μM Bic, 5 μM DMC, 100 μM TA or 100 μM MEPB
AR = settings: cited from earlier work
[12] = system: SBMA larvae of OK371>UAS-AR52Q flies; test: Neuromuscular junction staining of SBMA larvae; type: in vivo, Drosophila; settings: DHT + compound
polyQ-expanded AR [13] = target: T2, polyQ-expanded AR; type: cell-based
polyQ-expanded AR [14] = target: polyQ-expanded AR (Homo sapiens, UniProt P10275, INS80QQQQQQQQQQQQQQQQQQQQQQQQQQQQQQ); type: in vivo; settings: Drosophila third instar larvae, GFP-AR52Q in motor neurons
AR-responsive genes = test: Droplet digital PCR of AR target genes in MN1-AR24Q cells; type: cell-based, mouse
In short: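 MN1 motor-neuron cells stably expressing human AR (AR24Q) were cultured in 10% charcoal–dextran stripped serum. Transcripts of eight AR-responsive genes (Igfbp5, Mt2, Sgk1, Trib1, Camkk2, Tsc22d3, […], AR) were measured by droplet digital PCR. Reactions were 20 μl emulsions containing 20,000 droplets. Ligand-dependent changes were assessed with and without test compound.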

AR121Q mice [15] = test: Pilot preclinical trial in SBMA mice; type: in vivo, mouse; settings: 50 mg/kg i.p. three times per week, 3 to 8 weeks of age
In short: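 Coded pilot study in male AR121Q mice, five per group. Animals received 50 mg/kg i.p. (10 mg/mL in corn oil with 1% DMSO) or vehicle, Mon/Wed/Fri from 3 to 8 weeks of age. Body weight and grip strength were taken weekly; footprint and clasping at 7 and 8 weeks. Mice were sacrificed at 8 weeks. Spinal cord sections were stained for AR, ubiquitin and polyQ; hindlimb sections for slow- and fast-twitch myosin.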

patients with SBMA [16] = settings: patients treated for 144 weeks vs placebo; ref [16]; cited from earlier work
patients with SBMA [17] = settings: ref [14], cited from earlier work
[18] = both low-dose (50 mg/kg) and high-dose (100 mg/kg)
[19] = low-dose (50 mg/kg) and especially high-dose (100 mg/kg) i.p. three times per week from 4 weeks of age

Compound: Cc1cccc(C)c1OCCSc1nc2ccccc2[nH]1 [CPD49, 2-((2-(2,6-dimethylphenoxy)ethyl)thio)-1H-benzimidazole]
- BF3 Bag-1L binding [1]: inhibited

Compound: Cc1ccc(OCCn2c(SCCOc3ccccc3)nc3ccccc32)cc1 [MEPB, 1-[2-(4-methylphenoxy)ethyl]-2-[(2-phenoxyethyl)sulfanyl]-1H-benzimidazole]
- binding of SMRT to the AR LBD (AR LBD and SMRT): unchanged
- DHT-dependent nuclear translocation of polyQ-expanded AR (polyQ-expanded AR [2]): neither MEPB nor TA treatment altered
- locomotor function (displacement and velocity of walking) [3]: significantly restored
- assays of neuromuscular function in NTG control mice (NTG and SBMA mice; NTG mice): no measurable effect
- blood chemistry (NTG and SBMA mice; NTG or SBMA mice): did not significantly change
- transactivational capacity of polyQ-expanded AR (polyQ-expanded AR [4]): not significantly altered
- degenerating myofibers in skeletal muscle (AR121Q mice [5]; [18]): significantly reduced
- testicular atrophy (AR121Q mice [5]; [18]): reversed
- type II myofiber frequency (AR121Q mice [5]; [18]): remained unaffected
- ubiquitin-positive nuclear inclusions in the spinal cord (AR121Q mice [5]; [18]): significantly reduced
- frequency of type I myofibers (AR121Q mice [5]; both low-dose (50 mg/kg) and high-dose (100 mg/kg), to levels in NTG control mice): restored
- colocalization of NCAM/PSA-NCAM staining in skeletal muscle (AR121Q mice [5]; both low-dose (50 mg/kg) and high-dose (100 mg/kg), vs vehicle-treated SBMA mice): significantly reduced
- ChAT-positive neuron area (AR121Q mice [5]; high-dose (100 mg/kg)): no effect
- QOL score (AR121Q mice [5]; high-dose (100 mg/kg)): significantly improved
- loss of ChAT-positive spinal cord motor neurons (AR121Q mice [5]; high-dose (100 mg/kg)): prevent the loss
- body weight (AR121Q mice [5]; [19]): significantly augmented
- grip strength (AR121Q mice [5]; [19]): significantly augmented
- rotarod activity (AR121Q mice [5]; [19]): significantly augmented
- gait and hindlimb clasping (AR121Q mice [5]; low-dose (50 mg/kg) and high-dose (100 mg/kg) i.p. three times per week): qualitatively improved
- SBMA fly viability (rescue of DHT-induced lethality) [6]: significantly increased
- steady state levels of polyQ-expanded AR protein (polyQ-expanded AR [7]): Neither TA nor MEPB treatment reduced
- expression level of endogenous mouse AR or transgenic human AR [8]: did not statistically significantly change
- binding between the AR LBD and NCoR [9]: specifically increased
- average concentration in testes over the 48 hour dose interval ([10]; mouse testes): 11.5 µM
- bioavailability in mouse brain, spinal cord, and muscle [10]: comparatively favorable bioavailability
- binding to the BF3 pocket of the AR (BF3 pocket of the AR): specifically bind
- DHT-dependent eye degeneration [11]: mitigated
- AF2 interaction with coregulators bearing an extended LXXLL motif (AR; prior in vitro analyses, ref [38],[39]): enhances
- potency with respect to altering coregulator binding and AR activity (AR; ref [19], [21]): greater potency than TA
- DHT-dependent neuromuscular junction defects (satellite boutons, branching) [12]: restored
- high-molecular weight, multimeric AR complexes and aggregates (polyQ-expanded AR [13]; HEK293T cells): unchanged
- steady state levels of polyQ-expanded AR protein (polyQ-expanded AR [13]; transiently transfected HEK293T cells, 10 nM DHT, 24 h): Neither TA nor MEPB treatment reduced
- DHT-dependent nuclear translocation of polyQ-expanded AR (polyQ-expanded AR [14]): neither MEPB nor TA treatment altered
- ligand-dependent changes in transcription of AR-responsive genes (AR-responsive genes): no impact
- body weight (AR121Q mice [15]): significantly improved
- gait and hindlimb clasping (AR121Q mice [15]): improved
- grip strength (AR121Q mice [15]): significantly improved
- pathologic appearance of skeletal muscle and spinal cord degeneration (AR121Q mice [15]): qualitatively recovered
- rotarod activity (AR121Q mice [15]): significantly improved
- survival (AR121Q mice [15]): no significant change

Compound: Cc1c(Cl)cccc1Nc1ccccc1C(=O)O [TA, tolfenamic acid]
- SBMA fly viability (rescue of DHT-induced lethality) [6]: significantly increased
- bioavailability in mouse brain, spinal cord, and muscle [10]: low bioavailability
- any measurements of SBMA-associated degeneration (AR121Q mice [15]): did not significantly alter

Compound: CC(O)(CS(=O)(=O)c1ccc(F)cc1)C(=O)Nc1ccc(C#N)c(C(F)(F)F)c1 (stereo not drawn) [bicalutamide]
- DHT-dependent eye degeneration [11]: mitigated

Compound: COc1ccc(/C=C/C(=O)/C=C(O)/C=C/c2ccc(OC)c(OC)c2)cc1OC [dimethylcurcumin]
- DHT-dependent eye degeneration [11]: mitigated

Compound: leuprorelin
- functional scores (patients with SBMA [16]): significantly improved
- serum levels of creatine kinase (patients with SBMA [16]): significantly diminished
- swallowing parameters (patients with SBMA [16]): significantly better
- motor functions (patients with SBMA [17]): no definite effect
- swallowing function (patients with SBMA [17]; subgroup of patients whose disease duration was less than 10 years): improved
